Measured values from ChEMBL document CHEMBL1125865, “Synthesis, antibacterial activities, and pharmacological properties of enantiomers of temafloxacin hydrochloride” (J Med Chem, 1991).
Converted amounts (≈) assume the structure as drawn.

How the values were obtained:
[1] = test system: Escherichia coli; assay: The in vitro antibacterial activity as minimum inhibitory concentration against Escherichia coli DC-2; format: functional
In short: (§1)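 Agar dilution in BHI agar. Organisms were grown overnight in BHI broth at 36 °C. Two-fold dilutions gave test concentrations from 200 to 0.005 μg/mL. Plates were inoculated with ~10^4 organisms and incubated 18 h at 36 °C. MIC was the lowest concentration with no visible growth.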

[2] = test system: Escherichia coli; assay: Median dose against Escherichia coli Juhl in mouse after peroral administration at a dose of 100xLD50 in TEST 2.; format: functional; conditions: po
In short: (§2)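 CF-1 female mice (~20 g) were infected ip with 0.5 mL of an 18-h BHI broth culture diluted in 5% (w/v) hog gastric mucin to the stated multiple of LD50. The HCl salt was dissolved in distilled water and given sc or po, with the total dose split equally at 1 and 5 h post-infection. Groups of 10 mice received at least three dose levels; ten infected mice were left untreated. Deaths were recorded daily for 6 days. ED50 came from day-6 cumulative mortality using the trimmed logit method.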

[3] = test system: Pseudomonas aeruginosa; assay: The in vitro antibacterial activity as minimum inhibitory concentration against Pseudomonas aeruginosa A5007; format: functional; in short: as §1
[4] = test system: Pseudomonas aeruginosa; assay: The in vitro antibacterial activity as minimum inhibitory concentration against Pseudomonas aeruginosa BMH10; format: functional; in short: as §1
[5] = test system: Pseudomonas aeruginosa; assay: Median dose against Pseudomonas aeruginosa A5007 in mouse after subcutaneous administration at a dose of 100xLD50 in TEST 1.; format: functional; conditions: sc; in short: as §2
[6] = test system: Escherichia coli; assay: The in vitro antibacterial activity as minimum inhibitory concentration against Escherichia coli SS; format: functional; in short: as §1
[7] = test system: Providencia stuartii; assay: The in vitro antibacterial activity as minimum inhibitory concentration against Providencia stuartii CMX 640; format: functional; in short: as §1
[8] = test system: Enterococcus faecium; assay: The in vitro antibacterial activity as minimum inhibitory concentration against Enterococcus faecium ATCC 8043; format: functional; in short: as §1
[9] = test system: Escherichia coli; assay: The in vitro antibacterial activity as minimum inhibitory concentration against Escherichia coli KNK437; format: functional; in short: as §1
[10] = test system: Pseudomonas aeruginosa; assay: The in vitro antibacterial activity as minimum inhibitory concentration against Pseudomonas aeruginosa K799/61; format: functional; in short: as §1
[11] = test system: Pseudomonas aeruginosa; assay: Median dose against Pseudomonas aeruginosa A5007 in mouse after peroral administration at a dose of 100xLD50 in TEST 2.; format: functional; conditions: po; in short: as §2
[12] = test system: Pseudomonas aeruginosa; assay: Median dose against Pseudomonas aeruginosa A5007 in mouse after subcutaneous administration at a dose of 100xLD50 in TEST 2.; format: functional; conditions: sc; in short: as §2
[13] = test system: Streptococcus pneumoniae; assay: Median dose against Streptococcus pneumoniae 6303 in mouse after subcutaneous administration at a dose of 100xLD50 in TEST 1.; format: functional; conditions: sc; in short: as §2
[14] = test system: Streptococcus equinus; assay: The in vitro antibacterial activity as minimum inhibitory concentration against Streptococcus bovis A5169; format: functional
In short: (§3)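 Agar dilution: organisms grown overnight in BHI broth at 36 °C. Two-fold dilutions of a 2000 μg/mL stock were made in BHI agar, giving 200 to 0.005 μg/mL final. Plates were inoculated with about 10^4 organisms and incubated 18 h at 36 °C. MIC is the lowest concentration with no visible growth.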

[15] = test system: Escherichia coli; assay: Median dose against Escherichia coli Juhl cumulative mortalities in mouse after peroral administration at a dose of 100xLD50 in TEST 1.; format: functional; conditions: po
In short: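 Female CF-1 mice (~20 g) were challenged ip with 0.5 mL of 18-h BHI culture diluted in 5% hog gastric mucin to 100× LD50 (LD50 by Reed–Muench). Oral doses in distilled water were split equally at 1 and 5 h post-infection, with ≥3 dose levels and 10 mice each, plus untreated controls. ED50 was derived from day-6 cumulative mortality by trimmed logit.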

[16] = test system: Staphylococcus aureus; assay: Median dose against Staphylococcus aureus NCTC 10649 in mouse after peroral administration at a dose of 100xLD50 in TEST 1.; format: functional; conditions: po; in short: as §2
[17] = Compound was tested for its water solubility at pH 7.5; format: physicochemical; conditions: aqueous, pH 7.5, pH 7.5
In short: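 Solubility measured by adding excess drug to a fixed volume of 0.05 M pH 7.5 potassium phosphate buffer at ambient temperature.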

[18] = test system: Staphylococcus aureus; assay: Median dose against Staphylococcus aureus NCTC 10649 in mouse after subcutaneous administration at a dose of 100xLD50 in TEST 1.; format: functional; conditions: sc; in short: as §2
[19] = test system: Micrococcus luteus; assay: The in vitro antibacterial activity as minimum inhibitory concentration against Micrococcus luteus ATCC 4698; format: functional; in short: as §1
[20] = test system: Streptococcus pneumoniae; assay: Median dose against Streptococcus pneumoniae 6303 in mouse after peroral administration at a dose of 100xLD50 in TEST 1.; format: functional; conditions: po; in short: as §2
[21] = test system: Klebsiella pneumoniae; assay: The in vitro antibacterial activity as minimum inhibitory concentration against Klebsiella pneumoniae ATCC 8045; format: functional; in short: as §1
[22] = test system: Staphylococcus aureus; assay: Median dose against Staphylococcus aureus NCTC 10649 in mouse after peroral administration at a dose of 100xLD50 in TEST 2.; format: functional; conditions: po; in short: as §2
[23] = test system: Burkholderia cepacia; assay: The in vitro antibacterial activity as minimum inhibitory concentration against Pseudomonas cepacia 2961; format: functional; in short: as §1
[24] = test system: Staphylococcus aureus; assay: The in vitro antibacterial activity as minimum inhibitory concentration against Staphylococcus aureus A5177; format: functional; in short: as §3
[25] = test system: Escherichia coli; assay: Median dose against Escherichia coli Juhl in mouse after subcutaneous administration at a dose of 100xLD50 in TEST 1.; format: functional; conditions: sc; in short: as §2
[26] = Compound was tested for its water solubility in water.; format: ADME; conditions: read-out: S
In short: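 Solubility measured by adding excess drug to a fixed volume of distilled water at ambient temperature.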

[27] = test system: Pseudomonas aeruginosa; assay: The in vitro antibacterial activity as minimum inhibitory concentration against Pseudomonas aeruginosa K799/WT; format: functional; in short: as §1
[28] = test system: Klebsiella aerogenes; assay: The in vitro antibacterial activity as minimum inhibitory concentration against Enterobacter aerogenes ATCC 13048; format: functional; in short: as §1
[29] = test system: Escherichia coli; assay: The in vitro antibacterial activity as minimum inhibitory concentration against Escherichia coli H-560; format: functional; in short: as §1
[30] = test system: Staphylococcus aureus; assay: The in vitro antibacterial activity as minimum inhibitory concentration against Staphylococcus aureus ATCC 6538P; format: functional; in short: as §3
[31] = test system: Escherichia coli; assay: The in vitro antibacterial activity as minimum inhibitory concentration against Escherichia coli Juhl; format: functional; in short: as §1
[32] = test system: Micrococcus luteus; assay: The in vitro antibacterial activity as minimum inhibitory concentration against Micrococcus luteus ATCC 9341; format: functional; in short: as §1
[33] = test system: Staphylococcus aureus; assay: Median dose against Staphylococcus aureus NCTC 10649 in mouse after subcutaneous administration at a dose of 100xLD50 in TEST 2.; format: functional; conditions: sc; in short: as §2
[34] = test system: Staphylococcus aureus; assay: The in vitro antibacterial activity as minimum inhibitory concentration against Staphylococcus aureus 45 RAR2; format: functional; in short: as §1
[35] = test system: Acinetobacter; assay: The in vitro antibacterial activity as minimum inhibitory concentration against Acinetobacter sp. CMX 669; format: functional; in short: as §1
[36] = test system: Escherichia coli; assay: Median dose against Escherichia coli Juhl in mouse after subcutaneous administration at a dose of 100xLD50 in TEST 2.; format: functional; conditions: sc; in short: as §2
[37] = test system: Staphylococcus epidermidis; assay: The in vitro antibacterial activity as minimum inhibitory concentration against Staphylococcus epidermidis 3519; format: functional; in short: as §3
[38] = test system: Staphylococcus aureus; assay: The in vitro antibacterial activity as minimum inhibitory concentration against Staphylococcus aureus 45; format: functional; in short: as §1
[39] = test system: Pseudomonas aeruginosa; assay: Median dose against Pseudomonas aeruginosa A5007 in mouse after peroral administration at a dose of 100xLD50 in TEST 1.; format: functional; conditions: po; in short: as §2
[40] = test system: Streptococcus pyogenes; assay: The in vitro antibacterial activity as minimum inhibitory concentration against Streptococcus pyogenes EES61; format: functional; in short: as §3
[41] = test system: Streptococcus pyogenes; assay: The in vitro antibacterial activity as minimum inhibitory concentration against Streptococcus pyogenes 2548 INDUC; format: functional; in short: as §3
[42] = test system: Streptococcus agalactiae; assay: The in vitro antibacterial activity as minimum inhibitory concentration against Streptococcus agalactiae CMX 508; format: functional; in short: as §3
[43] = test system: Staphylococcus aureus; assay: The in vitro antibacterial activity as minimum inhibitory concentration against Staphylococcus aureus CMX 553; format: functional; in short: as §3
[44] = test system: Streptococcus pyogenes; assay: The in vitro antibacterial activity as minimum inhibitory concentration against Streptococcus pyogenes 930 Const; format: functional; in short: as §3
[45] = Partition coefficient in octanol/water at pH 7.5 buffer.; format: physicochemical
[46] = test system: Rattus norvegicus; assay: Effect on the spontaneous locomotor activity of rats at 0-15 min upon ip administration of the compounds at a dose of 15 mg/kg; format: functional; conditions: route intraperitoneal
In short: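 Rats were dosed ip; methylcellulose served as vehicle, and treatments were assigned randomly. Thirty minutes after dosing, each rat was placed in its own circular activity chamber. Activity was counted as photocell beam interruptions and recorded at 15 and 60 min after the test started. Values are mean counts ± SEM.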

## CC1CN(c2cc3c(cc2F)c(=O)c(C(=O)O)cn3-c2ccc(F)cc2F)CCN1 (stereo unspecified) [TEMAFLOXACIN]
[1]
  MIC: 0.39 µg/mL (≈ 0.934 µM)
[2]
  ED50: 5 mg/kg
[3]
  MIC: 0.39 µg/mL (≈ 0.934 µM)
[4]
  MIC: 0.39 µg/mL (≈ 0.934 µM)
[5]
  ED50: 10.3 mg/kg
[6]
  MIC: 5 ng/mL (≈ 0.012 µM)
[7]
  MIC: 3.1 µg/mL (≈ 7.43 µM)
[8]
  MIC: 0.78 µg/mL (≈ 1.87 µM)
[9]
  MIC: 0.39 µg/mL (≈ 0.934 µM)
[10]
  MIC: 0.05 µg/mL (≈ 0.12 µM)
[11]
  ED50: 26.6 mg/kg
[12]
  ED50: 12.5 mg/kg
[13]
  ED50: 6.2 mg/kg
[14]
  MIC: 1.56 µg/mL (≈ 3.74 µM)
[15]
  ED50: 3.7 mg/kg
[16]
  ED50: 6 mg/kg
[17]
  solubility: 670 µg/mL (≈ 1610 µM)
[18]
  ED50: 1.5 mg/kg
[19]
  MIC: 1.56 µg/mL (≈ 3.74 µM)
[20]
  ED50: 10.2 mg/kg
[21]
  MIC: 0.05 µg/mL (≈ 0.12 µM)
[22]
  ED50: 3.2 mg/kg
[23]
  MIC: 12.5 µg/mL (≈ 29.9 µM)
[24]
  MIC: 0.2 µg/mL (≈ 0.479 µM)
[25]
  ED50: 0.5 mg/kg
[26]
  solubility: 6500 µg/mL (≈ 15600 µM)
[27]
  MIC: 0.39 µg/mL (≈ 0.934 µM)
[28]
  MIC: 0.1 µg/mL (≈ 0.24 µM)
[29]
  MIC: 0.05 µg/mL (≈ 0.12 µM)
[30]
  MIC: 0.1 µg/mL (≈ 0.24 µM)
[31]
  MIC: 0.05 µg/mL (≈ 0.12 µM)
[32]
  MIC: 3.1 µg/mL (≈ 7.43 µM)
[33]
  ED50: 1.3 mg/kg
[34]
  MIC: 0.39 µg/mL (≈ 0.934 µM)
[35]
  MIC: 0.1 µg/mL (≈ 0.24 µM)
[36]
  ED50: 0.6 mg/kg
[37]
  MIC: 0.2 µg/mL (≈ 0.479 µM)
[38]
  MIC: 0.2 µg/mL (≈ 0.479 µM)
[39]
  ED50: 26.6 mg/kg
[40]
  MIC: 0.39 µg/mL (≈ 0.934 µM)
[41]
  MIC: 0.39 µg/mL (≈ 0.934 µM)
[42]
  MIC: 0.78 µg/mL (≈ 1.87 µM)
[43]
  MIC: 0.2 µg/mL (≈ 0.479 µM)
[44]
  MIC: 0.78 µg/mL (≈ 1.87 µM)
[45]
  logD: -0.29

## CN(C)CCCN1c2ccccc2Sc2ccc(Cl)cc21 [CHLORPROMAZINE]
[46]
  Mean activity counts: 31
